Test [1] has as its target ALK tyrosine kinase receptor (Homo sapiens) (UniProt Q9UM73). Description: Binding affinity to human ALK at 500 nM by cell-based competition binding assay relative to control in presence of DTT. A digest of the protocol: (§1)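 Kinase binding profiling ran on a commercial (Ambit) competitive binding screen against a panel of 90 kinases. The screen used reducing conditions with 7.5 mM DTT. To withstand the DTT, the bivalent ligand was tested as its amide isostere, with the disulfide replaced. A staurosporine derivative carrying a 3 β-alanine linker was run as the reference compound.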

For test [2], the target named is Cyclin-dependent kinase 9 (Homo sapiens) (UniProt P50750). Description: Binding affinity to human CDK9 at 500 nM by cell-based competition binding assay relative to control in presence of DTT. The method in brief: (§2)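 Commercial (Ambit) competitive kinase-binding panel of 90 kinases measured the binding profile. Run under reducing conditions of 7.5 mM DTT. Binding is expressed relative to control.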

The test system of test [3] is Tyrosine-protein kinase ABL1 (Homo sapiens), P00519 [T315I]. Description: Binding affinity to human ABL1 T315I mutant at 500 nM by cell-based competition binding assay relative to control in presence of DTT. The method in brief:
as §1

Test [4] has as its target Serine/threonine-protein kinase PLK3 (Homo sapiens) (UniProt Q9H4B4). Description: Binding affinity to human PLK3 at 500 nM by cell-based competition binding assay relative to control in presence of DTT.
In test [5] the target is Platelet-derived growth factor receptor beta (Homo sapiens) (UniProt P09619). Description: Binding affinity to human PDGFRbeta at 500 nM by cell-based competition binding assay relative to control in presence of DTT.
Test [6] has as its target T1, Activin receptor type-1B (Homo sapiens) (UniProt P36896).
T1 sequence (whole entry): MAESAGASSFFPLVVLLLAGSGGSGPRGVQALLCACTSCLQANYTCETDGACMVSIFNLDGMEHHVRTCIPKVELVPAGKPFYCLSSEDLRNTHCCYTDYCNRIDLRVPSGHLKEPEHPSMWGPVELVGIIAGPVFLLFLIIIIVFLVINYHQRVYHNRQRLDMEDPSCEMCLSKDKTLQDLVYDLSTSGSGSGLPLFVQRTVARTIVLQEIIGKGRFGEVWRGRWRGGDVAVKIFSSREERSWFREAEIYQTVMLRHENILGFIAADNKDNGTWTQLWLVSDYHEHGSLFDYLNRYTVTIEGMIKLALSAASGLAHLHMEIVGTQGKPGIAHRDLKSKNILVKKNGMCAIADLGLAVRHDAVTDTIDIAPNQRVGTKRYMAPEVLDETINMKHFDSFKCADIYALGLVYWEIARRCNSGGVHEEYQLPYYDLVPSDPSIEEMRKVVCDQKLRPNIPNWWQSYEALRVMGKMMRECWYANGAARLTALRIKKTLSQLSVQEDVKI
Description: Binding affinity to human ACVR1B at 500 nM by cell-based competition binding assay relative to control in presence of DTT. The method in brief: as §1

The target of test [7] is T2, Tyrosine-protein kinase ZAP-70 (Homo sapiens) (UniProt P43403).
T2 sequence (whole entry): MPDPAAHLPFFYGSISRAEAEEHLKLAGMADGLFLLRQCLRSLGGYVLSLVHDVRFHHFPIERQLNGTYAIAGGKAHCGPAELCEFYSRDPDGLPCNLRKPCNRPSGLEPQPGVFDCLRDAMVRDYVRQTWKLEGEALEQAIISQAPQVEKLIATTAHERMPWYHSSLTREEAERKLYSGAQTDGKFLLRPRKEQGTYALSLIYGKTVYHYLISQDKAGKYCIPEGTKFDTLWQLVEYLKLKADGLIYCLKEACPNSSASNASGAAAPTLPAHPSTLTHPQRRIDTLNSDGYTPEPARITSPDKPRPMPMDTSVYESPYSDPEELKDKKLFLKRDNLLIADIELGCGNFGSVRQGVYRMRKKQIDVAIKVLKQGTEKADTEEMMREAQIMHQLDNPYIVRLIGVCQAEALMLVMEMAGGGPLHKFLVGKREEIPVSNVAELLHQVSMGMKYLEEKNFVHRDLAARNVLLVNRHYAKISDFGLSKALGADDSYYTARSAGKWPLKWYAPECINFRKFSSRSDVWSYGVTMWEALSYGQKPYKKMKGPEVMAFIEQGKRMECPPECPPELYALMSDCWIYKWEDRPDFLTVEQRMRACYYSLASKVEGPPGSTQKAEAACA
Description: Binding affinity to human ZAP70 at 500 nM by cell-based competition binding assay relative to control in presence of DTT.

For test [8], the target named is Cyclin-dependent kinase 19 (Homo sapiens) (UniProt Q9BWU1). Description: Binding affinity to human CDK11 at 200 nM by cell-based competition binding assay relative to control in presence of DTT. A digest of the protocol: as §1
Test [9] concerns the target Platelet-derived growth factor receptor alpha (Homo sapiens) (UniProt P16234). Description: Binding affinity to human PDGFRalpha at 200 nM by cell-based competition binding assay relative to control in presence of DTT.
In test [10] the target is Mitogen-activated protein kinase 14 (Homo sapiens) (UniProt Q16539). Description: Binding affinity to human p38alpha at 200 nM by cell-based competition binding assay relative to control in presence of DTT.
The target in test [11] is Proto-oncogene tyrosine-protein kinase receptor Ret (Homo sapiens) (UniProt P07949). Description: Binding affinity to human RET at 200 nM by cell-based competition binding assay relative to control in presence of DTT.
Test [12] addresses T2, Tyrosine-protein kinase ZAP-70 (Homo sapiens). Description: Binding affinity to human ZAP70 at 50 nM by cell-based competition binding assay relative to control in presence of DTT.
Test [13] has as its target Ephrin type-A receptor 2 (Homo sapiens) (UniProt P29317). Description: Binding affinity to human EPHA2 at 50 nM by cell-based competition binding assay relative to control in presence of DTT. The method in brief: as §2
The target in test [14] is RAC-alpha serine/threonine-protein kinase (Homo sapiens) (UniProt P31749). Description: Binding affinity to human AKT1 at 50 nM by cell-based competition binding assay relative to control in presence of DTT. A digest of the protocol: as §1
Test [15] has as its target Mast/stem cell growth factor receptor Kit (Homo sapiens) (UniProt P10721). Description: Binding affinity to human KIT at 50 nM by cell-based competition binding assay relative to control in presence of DTT. A digest of the protocol: (§3)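 Competition binding screen (Ambit) across a panel of 90 kinases, scoring test ligand displacement of each kinase's binding relative to control. The screen ran under reducing conditions with 7.5 mM DTT.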

Test [16] has as its target Serine/threonine-protein kinase pim-1 (Homo sapiens) (UniProt P11309). Description: Binding affinity to human PIM1 at 50 nM by cell-based competition binding assay relative to control in presence of DTT.
Test [17] addresses Mitogen-activated protein kinase 8 (Homo sapiens) (UniProt P45983). Description: Binding affinity to human JNK1 at 50 nM by cell-based competition binding assay relative to control in presence of DTT. A digest of the protocol: as §3
Test [18] deals with Serine/threonine-protein kinase PAK 1 (Homo sapiens) (UniProt Q13153). Description: Binding affinity to human PAK1 at 50 nM by cell-based competition binding assay relative to control in presence of DTT.

The values below come from ChEMBL document CHEMBL1152541, “Staurosporine tethered peptide ligands that target cAMP-dependent protein kinase (PKA): optimization and selectivity profiling” (Bioorg Med Chem, 2009).

*1 amine or outer side, *2 acyl side, *3 side chain or, on linkers, in order; H or OH if unused. Where a SMILES comes first, the peptide text is derived from it. Bridges are numbered along the chain shown (N, C = ends). [ ]: non-standard residue; d: D form. The star is where a group is joined. Staurosporine = CO[C@@H]1[C@H](N(C)*)C[C@H]2O[C@]1(C)n1c3ccccc3c3c4c(c5c6ccccc6n2c5c31)C(=O)NC4; Suc = O=C(CCC(=O)[*:2])[*:1]; Dap = NC[C@H](N)C(=O)O; βAla = NCCC(=O)O

On to `CO[C@@H]1[C@H](N(C)C(=O)CCC(=O)NCCC(=O)NCCC(=O)NCCC(N)=O)C[C@H]2O[C@]1(C)n1c3ccccc3c3c4c(c5c6ccccc6n2c5c31)C(=O)NC4`, for which the Activity was 5.2% in [1]; 92% in [2]; 35% in test [3]; 100% in [4]; 0.05% in test [5]; 87% in test [6]. Also, the Activity in test [7] is 2.2%.
Turning to `CO[C@@H]1[C@H](N(C)C(=O)CCC(=O)NCCC(=O)NCCC(=O)NCCC(=O)NCCC(=O)NCCC(=O)NCCC(=O)NCCC(=O)N[C@H]2CSSC[C@@H](C(=O)NCC(N)=O)NC(=O)CNC(=O)[C@H](Cc3ccccc3)NC(=O)[C@H](C(C)C)NC(=O)[C@H](CCCNC(=N)N)NC(=O)[C@H](Cc3ccccc3)NC(=O)[C@H](C(C)C)NC2=O)C[C@H]2O[C@]1(C)n1c3ccccc3c3c4c(c5c6ccccc6n2c5c31)C(=O)NC4` ({Staurosporine-Suc-βAla-βAla-βAla-βAla-βAla-βAla-βAla}-CVFRVFGCG-NH2; disulfide 1-8), the Activity in test [8] was determined as 87%; in [9], 41%; in test [10], 89%; in test [11] it was 40%.
Regarding `CO[C@@H]1[C@H](N(C)C(=O)CCC(=O)NCCC(=O)NCCC(=O)NCCC(=O)NCCC(=O)NCCC(=O)NCCC(=O)NCCC(=O)N[C@H]2CNC(=O)C[C@@H](C(N)=O)NC(=O)CNC(=O)[C@H](Cc3ccccc3)NC(=O)[C@H](C(C)C)NC(=O)[C@H](CCCNC(=N)N)NC(=O)[C@H](Cc3ccccc3)NC(=O)[C@H](C(C)C)NC2=O)C[C@H]2O[C@]1(C)n1c3ccccc3c3c4c(c5c6ccccc6n2c5c31)C(=O)NC4` ({Staurosporine-Suc-βAla-βAla-βAla-βAla-βAla-βAla-βAla}-[Dap]VFRVFGD-NH2; lactam 1-8), the Activity in test [12] amounted to 57%; in [13] it was 99%; in test [14], 100%; in test [15], 85%; in [16] it was 79%; in test [17] it was 100%. Also, in [18], the Activity came out at 66%.
